Source: ChEMBL document CHEMBL2346641, “Discovery of disubstituted piperidines and homopiperidines as potent dual NK1 receptor antagonists-serotonin reuptake transporter inhibitors for the treatment of depression” (Bioorg Med Chem, 2013)
The source made the active and inactive calls.

Tests used:
[1] = Drug uptake in gerbil brain at 3 mg/kg, ip after 36 mins; format: ADME, organism-based; design: dose 3 mg/kg, route intraperitoneal; details: gerbillinae, read-out: Drug uptake
Method in brief: (§1)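 Gerbils given IP doses as a solution in 100% PEG-400. Brain and serum sampled 36 min post-injection, covering the time from dosing to the end of the behavioral test. Values are means (n = 3) with SD.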

[2] = Drug uptake in gerbil brain at 1 mg/kg, ip after 36 mins; format: ADME, organism-based; design: dose 1 mg/kg, route intraperitoneal; details: gerbillinae, read-out: Drug uptake; method in brief: as §1
[3] = Drug uptake in gerbil serum at 1 mg/kg, ip after 36 mins; format: ADME, organism-based; design: dose 1 mg/kg, route intraperitoneal; details: gerbillinae, read-out: Drug uptake; method in brief: as §1
[4] = target: Histamine H2 receptor (Homo sapiens) (UniProt P25021); assay: Inhibition of histamine H2 receptor (unknown origin) at 10 uM
Chain of Histamine H2 receptor (Homo sapiens) (P25021 whole entry): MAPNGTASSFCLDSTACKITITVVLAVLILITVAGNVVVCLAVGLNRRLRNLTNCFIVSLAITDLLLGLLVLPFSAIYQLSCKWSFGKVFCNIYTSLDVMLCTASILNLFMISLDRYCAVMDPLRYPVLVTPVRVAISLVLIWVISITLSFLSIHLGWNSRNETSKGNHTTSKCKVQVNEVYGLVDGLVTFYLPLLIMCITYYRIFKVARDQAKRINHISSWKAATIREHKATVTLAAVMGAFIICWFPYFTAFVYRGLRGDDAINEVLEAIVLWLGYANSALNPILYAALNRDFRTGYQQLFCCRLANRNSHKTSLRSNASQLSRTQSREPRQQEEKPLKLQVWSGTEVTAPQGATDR
Method in brief: (§2)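 Screened at 10 µM in a commercial panel of over 70 receptors. Significance threshold set at ≥50% inhibition.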

[5] = system: Gerbillinae; assay: Antidepressant activity in gerbil assessed as decrease in immobility time at 0.3 to 3 mg/kg, ip administered for 30 mins prior to testing measured for 6 mins by forced swimming test; format: functional, organism-based
[6] = Drug uptake in gerbil serum at 10 mg/kg, ip after 36 mins; format: ADME, organism-based; design: dose 10 mg/kg, route intraperitoneal; details: gerbillinae, read-out: Drug uptake; method in brief: as §1
[7] = target: T1, 5-hydroxytryptamine receptor 1A (Homo sapiens, UniProt P08908); assay: Inhibition of 5HT1A receptor (unknown origin)
T1 sequence (P08908 whole entry): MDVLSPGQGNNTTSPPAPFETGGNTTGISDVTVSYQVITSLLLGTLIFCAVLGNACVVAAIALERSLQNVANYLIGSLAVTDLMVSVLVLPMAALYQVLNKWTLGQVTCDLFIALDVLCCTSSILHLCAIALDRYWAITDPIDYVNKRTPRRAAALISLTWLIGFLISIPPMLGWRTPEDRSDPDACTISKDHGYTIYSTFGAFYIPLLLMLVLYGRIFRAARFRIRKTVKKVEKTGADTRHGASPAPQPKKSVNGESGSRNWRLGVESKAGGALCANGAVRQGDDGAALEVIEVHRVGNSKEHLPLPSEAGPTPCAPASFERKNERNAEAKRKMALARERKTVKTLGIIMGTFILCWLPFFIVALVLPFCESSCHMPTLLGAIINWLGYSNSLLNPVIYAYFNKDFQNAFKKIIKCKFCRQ

[8] = target: T2, 5-hydroxytryptamine receptor 2B (Homo sapiens, UniProt P41595); assay: Inhibition of 5HT2B receptor (unknown origin)
T2 sequence (P41595 whole entry): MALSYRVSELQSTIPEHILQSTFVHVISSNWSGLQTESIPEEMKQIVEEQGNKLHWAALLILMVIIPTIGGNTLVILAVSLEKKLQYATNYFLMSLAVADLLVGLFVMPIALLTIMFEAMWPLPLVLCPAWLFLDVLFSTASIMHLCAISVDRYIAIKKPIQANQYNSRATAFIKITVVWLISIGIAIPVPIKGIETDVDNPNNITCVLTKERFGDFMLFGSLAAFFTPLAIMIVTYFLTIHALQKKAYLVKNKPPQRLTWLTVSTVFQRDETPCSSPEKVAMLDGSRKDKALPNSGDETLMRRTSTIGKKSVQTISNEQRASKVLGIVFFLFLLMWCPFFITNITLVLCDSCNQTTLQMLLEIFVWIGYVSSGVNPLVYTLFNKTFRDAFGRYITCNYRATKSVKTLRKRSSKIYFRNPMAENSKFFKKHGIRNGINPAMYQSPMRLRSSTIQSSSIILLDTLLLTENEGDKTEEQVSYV

[9] = Drug uptake in gerbil brain at 0.1 mg/kg, ip after 36 mins; format: ADME, organism-based; design: dose 0.1 mg/kg, route intraperitoneal; details: gerbillinae, read-out: Drug uptake; method in brief: as §1
[10] = target: Sodium-dependent noradrenaline transporter (Homo sapiens, UniProt P23975); assay: Inhibition of NET (unknown origin)
Chain of Sodium-dependent noradrenaline transporter (P23975 whole entry): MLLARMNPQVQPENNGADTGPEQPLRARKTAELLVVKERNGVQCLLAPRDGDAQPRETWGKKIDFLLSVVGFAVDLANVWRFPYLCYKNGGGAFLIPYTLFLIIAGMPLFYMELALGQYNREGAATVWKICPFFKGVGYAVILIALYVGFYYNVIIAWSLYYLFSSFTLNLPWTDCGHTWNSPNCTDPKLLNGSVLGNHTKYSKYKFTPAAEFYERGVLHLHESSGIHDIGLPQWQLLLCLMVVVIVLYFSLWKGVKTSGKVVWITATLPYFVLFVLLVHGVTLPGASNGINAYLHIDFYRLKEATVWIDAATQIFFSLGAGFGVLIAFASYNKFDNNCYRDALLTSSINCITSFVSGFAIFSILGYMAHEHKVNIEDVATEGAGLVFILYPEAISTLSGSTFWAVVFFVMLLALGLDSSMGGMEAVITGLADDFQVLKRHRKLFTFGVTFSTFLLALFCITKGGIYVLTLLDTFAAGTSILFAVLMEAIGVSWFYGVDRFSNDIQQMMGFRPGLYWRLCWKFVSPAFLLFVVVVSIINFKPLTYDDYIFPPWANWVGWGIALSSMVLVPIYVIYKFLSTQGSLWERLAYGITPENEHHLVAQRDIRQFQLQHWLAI

[11] = Ratio of drug level in brain to serum in gerbil at 10 mg/kg, ip after 36 mins; format: ADME, organism-based; design: dose 10 mg/kg, route intraperitoneal; details: gerbillinae
Method in brief: (§3)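 Gerbils given single IP dose in 100% PEG-400 (0.1–30 mg/kg); brain and serum sampled 36 min post-dose, matching the interval from dosing to end of forced swim test. Drug concentrations (nM) measured in each matrix and brain-to-serum ratio calculated; mean of n = 3 with SD.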

[12] = target: 5-hydroxytryptamine receptor 2A (Homo sapiens, UniProt P28223); assay: Inhibition of 5HT2A receptor (unknown origin)
Chain of 5-hydroxytryptamine receptor 2A (P28223 whole entry): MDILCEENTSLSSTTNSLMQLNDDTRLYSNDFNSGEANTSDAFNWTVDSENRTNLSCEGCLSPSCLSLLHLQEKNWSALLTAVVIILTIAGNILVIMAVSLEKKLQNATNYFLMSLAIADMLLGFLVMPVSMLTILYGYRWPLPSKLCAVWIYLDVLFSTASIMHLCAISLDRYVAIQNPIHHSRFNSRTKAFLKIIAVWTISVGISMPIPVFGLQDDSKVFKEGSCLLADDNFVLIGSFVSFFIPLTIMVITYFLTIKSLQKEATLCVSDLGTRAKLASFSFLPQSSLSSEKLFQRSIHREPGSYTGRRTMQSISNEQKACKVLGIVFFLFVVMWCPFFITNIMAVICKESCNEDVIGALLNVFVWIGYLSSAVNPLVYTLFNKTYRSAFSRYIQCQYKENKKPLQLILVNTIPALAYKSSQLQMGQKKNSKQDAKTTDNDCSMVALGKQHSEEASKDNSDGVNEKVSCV

[13] = species on record: Homo sapiens; assay: Inhibition of Ca2+ channel (unknown origin) at 10 uM; method in brief: as §2
[14] = Ratio of drug level in brain to serum in gerbil at 0.3 mg/kg, ip after 36 mins; format: ADME, organism-based; design: dose 0.3 mg/kg, route intraperitoneal; details: gerbillinae; method in brief: as §3
[15] = species on record: Homo sapiens; assay: Inhibition of Na+ channel (unknown origin) at 10 uM; method in brief: as §2
[16] = Ratio of drug level in brain to serum in gerbil at 1 mg/kg, ip after 36 mins; format: ADME, organism-based; design: dose 1 mg/kg, route intraperitoneal; details: gerbillinae; method in brief: as §3
[17] = target: T3, Neuromedin-K receptor (Homo sapiens, UniProt P29371); assay: Inhibition of NK3 receptor (unknown origin)
T3 sequence (P29371 whole entry): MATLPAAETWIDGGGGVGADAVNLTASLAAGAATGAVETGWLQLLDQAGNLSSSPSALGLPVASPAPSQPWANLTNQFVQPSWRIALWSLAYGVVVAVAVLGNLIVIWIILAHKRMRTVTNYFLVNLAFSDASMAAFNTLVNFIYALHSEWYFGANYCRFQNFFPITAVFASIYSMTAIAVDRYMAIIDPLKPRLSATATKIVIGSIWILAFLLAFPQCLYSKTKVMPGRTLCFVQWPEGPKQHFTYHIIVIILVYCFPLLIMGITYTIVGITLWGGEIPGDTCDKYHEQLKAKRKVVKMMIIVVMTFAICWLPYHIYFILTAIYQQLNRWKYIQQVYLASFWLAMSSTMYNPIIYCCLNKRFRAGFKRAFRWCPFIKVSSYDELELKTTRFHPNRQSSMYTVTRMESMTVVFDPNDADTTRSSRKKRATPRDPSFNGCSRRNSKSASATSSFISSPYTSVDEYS

[18] = system: Gerbillinae; assay: Toxicity in gerbil assessed as behavioral change measuring spontaneous locomotor activity at 0.1 to 1 mg/kg, ip after 30 mins relative to vehicle-treated control; format: organism-based; design: dose 0.1-1 mg/kg, route intraperitoneal; details: in vivo, 0.5 h
[19] = system: Gerbillinae; assay: Antidepressant activity in gerbil assessed as decrease in immobility time at 10 to 30 mg/kg, ip administered for 30 mins prior to testing measured for 6 mins by forced swimming test; format: functional, organism-based
[20] = Ratio of drug level in brain to serum in gerbil at 0.1 mg/kg, ip after 36 mins; format: ADME, organism-based; design: dose 0.1 mg/kg, route intraperitoneal; details: gerbillinae; method in brief: as §3
[21] = target: T2, 5-hydroxytryptamine receptor 2B; details: 10 uM
[22] = Drug uptake in gerbil serum at 0.1 mg/kg, ip after 36 mins; format: ADME, organism-based; design: dose 0.1 mg/kg, route intraperitoneal; details: gerbillinae, read-out: Drug uptake; method in brief: as §1
[23] = target: Histamine H1 receptor (Homo sapiens) (UniProt P35367); assay: Inhibition of histamine H1 receptor (unknown origin) at 10 uM; method in brief: as §2
Chain of Histamine H1 receptor (Homo sapiens) (P35367 whole entry): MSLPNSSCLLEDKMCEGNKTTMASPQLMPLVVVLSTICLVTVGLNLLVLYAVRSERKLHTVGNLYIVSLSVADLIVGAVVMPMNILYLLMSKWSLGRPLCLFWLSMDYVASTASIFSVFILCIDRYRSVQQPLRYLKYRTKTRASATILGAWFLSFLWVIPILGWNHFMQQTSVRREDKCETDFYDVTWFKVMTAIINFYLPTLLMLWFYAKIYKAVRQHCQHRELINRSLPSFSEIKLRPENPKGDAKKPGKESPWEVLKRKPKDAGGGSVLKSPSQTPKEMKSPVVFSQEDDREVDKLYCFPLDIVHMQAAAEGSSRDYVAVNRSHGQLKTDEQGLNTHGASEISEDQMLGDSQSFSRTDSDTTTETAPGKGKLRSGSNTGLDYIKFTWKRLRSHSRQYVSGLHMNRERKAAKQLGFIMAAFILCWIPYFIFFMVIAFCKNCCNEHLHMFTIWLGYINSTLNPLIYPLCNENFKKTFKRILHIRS

[24] = Drug uptake in gerbil brain at 30 mg/kg, ip after 36 mins; format: ADME, organism-based; design: dose 30 mg/kg, route intraperitoneal; details: gerbillinae, read-out: Drug uptake; method in brief: as §1
[25] = Drug uptake in gerbil brain at 0.3 mg/kg, ip after 36 mins; format: ADME, organism-based; design: dose 0.3 mg/kg, route intraperitoneal; details: gerbillinae, read-out: Drug uptake; method in brief: as §1
[26] = target: Sodium-dependent dopamine transporter (Homo sapiens, UniProt Q01959); assay: Inhibition of DAT (unknown origin)
Chain of Sodium-dependent dopamine transporter (Q01959 whole entry): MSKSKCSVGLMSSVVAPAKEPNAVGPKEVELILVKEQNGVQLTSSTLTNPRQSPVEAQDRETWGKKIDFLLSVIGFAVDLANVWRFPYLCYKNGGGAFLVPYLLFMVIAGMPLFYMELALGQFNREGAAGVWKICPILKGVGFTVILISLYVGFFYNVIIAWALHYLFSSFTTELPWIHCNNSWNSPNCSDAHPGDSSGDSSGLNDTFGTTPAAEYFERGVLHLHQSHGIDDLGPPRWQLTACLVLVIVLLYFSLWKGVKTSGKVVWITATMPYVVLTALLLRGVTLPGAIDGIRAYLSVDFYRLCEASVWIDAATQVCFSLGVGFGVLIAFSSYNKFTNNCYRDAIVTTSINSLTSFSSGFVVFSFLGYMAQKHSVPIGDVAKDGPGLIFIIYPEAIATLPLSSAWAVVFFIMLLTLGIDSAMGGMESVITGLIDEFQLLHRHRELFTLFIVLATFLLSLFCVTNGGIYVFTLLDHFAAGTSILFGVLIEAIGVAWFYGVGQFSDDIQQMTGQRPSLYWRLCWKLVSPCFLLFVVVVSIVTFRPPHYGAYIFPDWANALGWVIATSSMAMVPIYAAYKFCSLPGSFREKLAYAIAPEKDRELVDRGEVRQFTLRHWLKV

[27] = target: 5-hydroxytryptamine receptor 1B (Homo sapiens, UniProt P28222); assay: Inhibition of 5HT1B receptor (unknown origin)
Chain of 5-hydroxytryptamine receptor 1B (P28222 whole entry): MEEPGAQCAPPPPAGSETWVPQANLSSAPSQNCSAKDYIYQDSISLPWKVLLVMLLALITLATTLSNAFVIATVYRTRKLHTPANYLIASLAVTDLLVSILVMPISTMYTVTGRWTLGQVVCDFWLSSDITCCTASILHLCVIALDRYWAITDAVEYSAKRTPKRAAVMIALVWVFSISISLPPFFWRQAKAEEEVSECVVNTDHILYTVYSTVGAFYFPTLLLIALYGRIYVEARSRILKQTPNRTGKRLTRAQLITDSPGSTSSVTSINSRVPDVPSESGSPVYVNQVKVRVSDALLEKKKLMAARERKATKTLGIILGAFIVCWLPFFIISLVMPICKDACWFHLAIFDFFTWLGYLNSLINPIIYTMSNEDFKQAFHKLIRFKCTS

[28] = system: Gerbillinae; assay: Antidepressant activity in gerbil assessed as decrease in immobility time at 0.1 mg/kg, ip administered for 30 mins prior to testing measured for 6 mins by forced swimming test relative to vehicle-treated control; format: functional, organism-based; design: dose 0.1 mg/kg

SMILES: FC(F)(F)c1cc(COCC2(c3ccccc3)CCNCC2)cc(C(F)(F)F)c1
- concentration at 0.6 h [1]: 880 nM
- concentration at 0.6 h [2]: 150 nM
- concentration at 0.6 h [3]: 35 nM
- inhibition [4]: Active
- Activity [5]: Active
- concentration at 0.6 h [6]: 730 nM
- IC50 [7]: > 1 µM
- IC50 [8]: > 1 µM
- concentration at 0.6 h [9]: 8.8 nM
- IC50 [10]: > 1 µM
- Kp at 0.6 h [11]: 5.2
- IC50 [12]: > 1 µM
- inhibition [13]: Active
- Kp at 0.6 h [14]: 3.2
- inhibition [15]: Active
- Kp at 0.6 h [16]: 3.2
- IC50 [17]: > 1 µM
- Activity [18]: Non-toxic
- Activity [19]: inactive
- Kp at 0.6 h [20]: 2.3
- inhibition [21]: Active
- concentration at 0.6 h [22]: 3.6 nM
- inhibition [23]: Active
- concentration at 0.6 h [24]: 7300 nM
- concentration at 0.6 h [25]: 44 nM
- IC50 [26]: > 1 µM
- IC50 [27]: > 1 µM
- Activity [28]: inactive
